# The sample as a whole holds a higher share of hits than the screen did.
# T cruzi growth-1 – inhibitors of T. cruzi proliferation. T. cruzi beta-gal in NIH3T3, GalScreen luminescence, 90 h. inhibition, % at 8.34 µM. actives 5.9% (n = 77,000);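 active = mean inhibition above about 93%, with at least 55% of replicates each passing it, limit read from the data, passing the limit was not always enough; inconclusive = only one of those two conditions holds; inactive = neither condition holds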
# IDH1 mut inh – IDH1 R132H (human) inhibition | IDH1 R132H reductase, diaphorase/resazurin fluorescence, 60 min | actives 0.18% (n = 70,000) | AID 624101 | O75874 | inhibition, % at 10 µM; in the data active = inhibition above about 34%; inconclusive = no clear call, values can overlap the other calls; inactive = below about 11%
# Target sequence (O75874 whole entry R132H): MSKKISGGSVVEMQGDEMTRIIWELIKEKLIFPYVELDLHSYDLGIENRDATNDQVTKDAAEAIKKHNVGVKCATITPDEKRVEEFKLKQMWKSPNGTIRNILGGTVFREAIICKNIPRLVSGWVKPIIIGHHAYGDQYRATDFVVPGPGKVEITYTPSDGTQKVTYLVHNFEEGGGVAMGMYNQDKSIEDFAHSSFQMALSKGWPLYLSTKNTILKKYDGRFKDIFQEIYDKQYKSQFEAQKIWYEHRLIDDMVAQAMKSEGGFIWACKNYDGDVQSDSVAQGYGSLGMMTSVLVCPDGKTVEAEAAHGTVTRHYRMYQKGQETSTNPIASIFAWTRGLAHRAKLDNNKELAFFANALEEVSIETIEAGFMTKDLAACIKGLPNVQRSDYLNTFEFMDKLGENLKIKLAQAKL
# GASC1 inh – KDM4C (human) demethylase inhibition. Q9H3R0. actives 0.15% (n = 96,000). inhibition, % at 12.5 µM. GST-KDM4C 2-372, H3K9me3 peptide, LANCE TR-FRET;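 active = mean replicate inhibition above about 25%, with at least 55% of replicates also reaching it, limit read from the data, passing the limit was not always enough; inconclusive = only one of those two conditions met; inactive = neither condition met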
# Target sequence (Q9H3R0 2-372 limits assumed): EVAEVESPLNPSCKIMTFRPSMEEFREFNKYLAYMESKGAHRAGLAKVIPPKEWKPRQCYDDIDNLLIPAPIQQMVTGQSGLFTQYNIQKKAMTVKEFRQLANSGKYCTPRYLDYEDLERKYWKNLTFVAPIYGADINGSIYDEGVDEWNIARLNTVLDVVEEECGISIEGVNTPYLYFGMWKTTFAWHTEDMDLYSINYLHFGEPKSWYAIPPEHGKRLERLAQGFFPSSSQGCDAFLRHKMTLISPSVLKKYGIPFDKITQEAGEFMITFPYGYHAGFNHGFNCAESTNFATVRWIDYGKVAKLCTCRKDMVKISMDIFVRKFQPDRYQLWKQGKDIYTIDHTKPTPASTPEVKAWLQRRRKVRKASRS
#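 material = GST-tagged GASC-1 (JMJD2C) catalytic fragment, aa 2-372 | amount = enzyme final amount 10 nM | medium = HEPES buffer, pH 7.5, plus ascorbate | also added = H3K9me3 peptide substrate, Fe(II), 2-oxoglutarate | dosing = single dose | times = 30 min demethylation and 1 h detection at room temperature | detection = LANCE TR-FRET | read-out basis = Fall in 671/618 emission ratio as inhibition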
# T cruzi growth-2 – Trypanosoma cruzi proliferation inhibition | shares compounds with T cruzi growth-1 | T. cruzi beta-gal in NIH3T3, GalScreen luminescence, 90 h | inhibition, % at 8.35 µM | actives 72% (n = 5,600);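 active = mean replicate inhibition above about 95% and at least 55% of replicates individually reaching it, limit read from the data; inconclusive = only one of the two criteria is met; inactive = neither criterion is met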
# T cruzi growth-3 – Trypanosoma cruzi proliferation inhibition; shares compounds with T cruzi growth-1; T. cruzi beta-gal in NIH3T3, GalScreen luminescence, 90 h; inhibition, % at 2.09 µM; actives 21% (n = 5,600);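 active = mean inhibition above about 95%, with at least 55% of replicates also reaching it, limit read from the data; inconclusive = meets just one of the two conditions; inactive = meets neither condition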
# 3T3 cytotox – kills mouse NIH/3T3 fibroblasts; AID 651742; shares compounds with T cruzi growth-1; actives 14% (n = 5,600); cytotoxicity (signal decrease), % at 8.35 µM; NIH/3T3 viability, CellTiter-Glo ATP luminescence, 90 h;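 active = mean signal decrease across replicates above about 35% based on untreated-well scatter, with enough replicates individually passing, limit read from the data; inconclusive = no rule stated though some were filed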
# 3T3 cytotox 2 – NIH/3T3 (mouse) viability loss; shares compounds with T cruzi growth-1; NIH/3T3 viability, CellTiter-Glo ATP luminescence, 90 h; inhibition, % at 24.9 µM; actives 56% (n = 5,600); AID 651744;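 active = mean loss of cell viability signal at or above a set limit, and enough replicates individually reaching it; inconclusive = meets only the mean limit or only the replicate share; inactive = meets neither condition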
# Hits are given with their value; 0 = inactive; ? = inconclusive; - = not tested or not shown.
SMILES,T cruzi growth-1,IDH1 mut inh,GASC1 inh,others
C[C@@H]1CCCCO[C@H](CN(C)Cc2ccncc2)[C@@H](C)CN([C@@H](C)CO)C(=O)c2cc(NS(=O)(=O)c3cccs3)ccc2O1,0,0,0,
Cc1cc2nc(-c3ccc(C)c(NC(=O)COc4ccc([N+](=O)[O-])cc4)c3)oc2cc1C,-,0,-,
C[C@@H]1CCCCO[C@H](CN(C)Cc2ccncc2)[C@H](C)CN([C@H](C)CO)C(=O)c2cc(NS(C)(=O)=O)ccc2O1,0,0,0,
CC(C)NC(=O)Nc1ccc2c(c1)C(=O)N([C@H](C)CO)C[C@@H](C)[C@H](CN(C)C(=O)NC1CCCCC1)OCCCC[C@@H](C)O2,96,-,0,T cruzi growth-2=0;T cruzi growth-3=0;3T3 cytotox=0;3T3 cytotox 2=0
C/C=C1\[C@H](O[C@@H]2O[C@H](CO)[C@@H](O)[C@H](O)[C@H]2O)OC=C(C(=O)OC)[C@H]1CC(=O)OC[C@H]1O[C@@H](OCCc2ccc(O)cc2)[C@H](O)[C@@H](O)[C@@H]1OC(=O)C[C@@H]1C(C(=O)OC)=CO[C@@H](O[C@@H]2O[C@H](CO)[C@@H](O)[C@H](O)[C@H]2O)/C1=C\C,-,0,-,
CS(=O)(=O)N(CC(=O)Nc1ccc2ccccc2c1)c1ccc(F)cc1,-,0,-,
COc1ccc(CN(C)C[C@H]2Oc3ccc(NC(=O)Nc4ccc(C(F)(F)F)cc4)cc3CC(=O)N([C@@H](C)CO)C[C@H]2C)cc1,0,0,0,
O=C(NCC1CC1)[C@H]1[C@H](CO)[C@H]2Cn3c(ccc(C4=CCCCC4)c3=O)[C@H]2N1Cc1ccccc1F,99,-,0,T cruzi growth-2=0;T cruzi growth-3=0;3T3 cytotox=0;3T3 cytotox 2=66
CCOC(=O)CSc1nc2ccc(Br)cc2c(=O)n1-c1ccccc1OC,-,0,-,
COc1cccc(S(=O)(=O)N(C)C[C@@H]2Oc3ncc(C#CC(C)C)cc3C(=O)N([C@H](C)CO)C[C@@H]2C)c1,96,0,0,T cruzi growth-2=0;T cruzi growth-3=0;3T3 cytotox=0;3T3 cytotox 2=52
Cc1ccccc1-c1cnc2c(c1)C(=O)N([C@H](C)CO)C[C@@H](C)[C@H](CN(C)C(=O)c1ccc(F)cc1)O2,-,0,0,
CNC[C@H]1Oc2cc(C#CCC3CCCC3)ccc2S(=O)(=O)N([C@H](C)CO)C[C@@H]1C,?,0,0,T cruzi growth-2=99.2;T cruzi growth-3=0;3T3 cytotox=0;3T3 cytotox 2=106.4
C[C@@H]1CN([C@@H](C)CO)S(=O)(=O)c2ccc(C#CCN(C)C)cc2O[C@@H]1CN(C)Cc1ccccn1,?,0,0,T cruzi growth-2=0;T cruzi growth-3=0;3T3 cytotox=0;3T3 cytotox 2=28.3
COc1ccc(C(C)=O)cc1CSc1nnc(-c2cccc(Br)c2)n1-c1ccccc1,-,0,-,
CC(=O)NC[C@H]1[C@@H](c2ccccc2)[C@H](CO)N1C(=O)Cc1cccnc1,0,-,0,
C[C@@H]1O[C@@H](O[C@@H]2C=C(CO)[C@H]3[C@H](O[C@@H]4O[C@H](CO)[C@@H](O)[C@H](O)[C@H]4O)OC=C[C@H]32)[C@H](O)[C@H](O)[C@H]1OC(=O)/C=C/c1ccccc1,-,0,-,
C[C@@H]1CN([C@H](C)CO)S(=O)(=O)c2ccc(C#CC3CC3)cc2O[C@@H]1CN(C)C(=O)c1ccccc1,?,0,0,T cruzi growth-2=106.2;T cruzi growth-3=0;3T3 cytotox=0;3T3 cytotox 2=51.5
N#C/C(N)=C(\C#N)N=Cc1ccc(C#N)cc1,-,0,-,
C[C@H]1CN([C@@H](C)CO)C(=O)Cc2cc(NC(=O)C3CCCCC3)ccc2O[C@H]1CN(C)Cc1ccncc1,0,0,0,
C[C@H](CO)N1C[C@H](C)[C@H](CN(C)Cc2ccc(C(F)(F)F)cc2)Oc2c(NC(=O)Nc3ccccc3)cccc2C1=O,0,0,0,
Cc1sc2ncnc(SCC(=O)c3ccc(Cl)cc3)c2c1C,-,0,-,
CCCNC(=O)N(C)C[C@H]1Oc2ncc(C#CCc3ccccc3)cc2C(=O)N([C@H](C)CO)C[C@@H]1C,-,0,0,
O=C(C[C@@H]1C[C@H]2c3cc(NC(=O)NC4CCCC4)ccc3O[C@H]2[C@H](CO)O1)NCc1ccccc1,102.0,0,0,T cruzi growth-2=0;T cruzi growth-3=0;3T3 cytotox=0;3T3 cytotox 2=0
COc1cc(Br)c(/C=N/NC(=O)c2ccc(C(=O)NO)cc2)cc1OC,-,0,-,
C[C@@H]1CN([C@@H](C)CO)C(=O)Cc2cc(N(C)C)ccc2O[C@@H]1CN(C)Cc1ccc(C(F)(F)F)cc1,0,0,0,
SMILES,T cruzi growth-1,IDH1 mut inh,GASC1 inh,others
C[C@@H]1CN([C@H](C)CO)S(=O)(=O)c2ccc(C#CCC3CCCC3)cc2O[C@@H]1CN(C)C(=O)CC1CC1,112.5,0,0,T cruzi growth-2=96.3;T cruzi growth-3=0;3T3 cytotox=0;3T3 cytotox 2=105.2
COc1ccccc1-c1ccc2c(c1)O[C@@H](CN(C)S(=O)(=O)c1ccc(F)cc1)[C@H](C)CN([C@H](C)CO)S2(=O)=O,0,0,0,
O=C([C@@H]1[C@@H](CO)[C@@H]2Cn3c(ccc(-c4ccncc4)c3=O)[C@H]1N2Cc1cccnc1)N1CCOCC1,0,-,0,
COc1ccc(CN(C)C[C@H]2Oc3ccc(NC(=O)Nc4ccc5c(c4)OCO5)cc3CC(=O)N([C@@H](C)CO)C[C@@H]2C)cc1,0,0,0,
CN1C(=O)c2cc(NC(=O)c3cccc(F)c3)ccc2OC[C@H]2O[C@H](CC(=O)N3CCc4ccccc4C3)CC[C@@H]21,0,-,0,
Cc1ccc(NC(=O)CCCn2cc([N+](=O)[O-])cn2)cc1C,-,0,-,
COc1ccc(NC(=O)Nc2ccc3c(c2)C(=O)N([C@H](C)CO)C[C@@H](C)[C@H](CN(C)S(=O)(=O)c2ccc(OC)cc2)OCCCC[C@H](C)O3)cc1,0,0,0,
Cc1c(NC(=O)CN(c2cccc(Br)c2)S(C)(=O)=O)cccc1[N+](=O)[O-],-,0,-,
CS(=O)(=O)N(CC(=O)NC1CCCCC1)c1ccc(F)cc1,-,0,-,
C[C@@H]1CCCCO[C@H](CN(C)C(=O)Nc2ccc(F)cc2)[C@H](C)CN([C@@H](C)CO)C(=O)c2cc(NC(=O)Cc3ccccc3)ccc2O1,103,0,0,T cruzi growth-2=104;T cruzi growth-3=0;3T3 cytotox=0;3T3 cytotox 2=0
CN1C(=O)c2cc(NS(=O)(=O)c3cccc(F)c3)ccc2OC[C@@H]2O[C@@H](CC(=O)NCCN3CCCCC3)CC[C@@H]21,0,-,0,
Nc1cc(=O)[nH]c(SCC(=O)NCc2ccco2)n1,-,0,-,
C[C@@H]1CN([C@H](C)CO)C(=O)c2ccccc2-c2ccccc2CO[C@H]1CN(C)S(=O)(=O)c1ccc(C(F)(F)F)cc1,95.7,-,0,T cruzi growth-2=?;T cruzi growth-3=0;3T3 cytotox=0;3T3 cytotox 2=0
CCS(=O)(=O)N1CCCCN2[C@H](C1)[C@H](c1ccc(-c3ccc(C#N)cc3)cc1)[C@@H]2CO,0,-,0,
C[C@H](CO)N1C[C@H](C)[C@H](CN(C)Cc2ccc(F)cc2)Oc2cc(C#CC(C)(C)O)ccc2S1(=O)=O,-,0,0,
COc1ccc(-c2cn(S(=O)(=O)c3ccccc3OC)nc2N)cc1OC,-,0,-,
Cc1ccc(-c2nnc(SCc3ccccc3C#N)n2-c2ccccc2)cc1Cl,-,0,-,
COc1ccc2c(c1)c(=O)oc1cc(OCC(=O)Nc3cc(C)cc(C)c3)ccc12,-,0,-,
COc1ccc(NC(=O)C(C)Oc2ccccc2)cc1NC(=O)c1ccco1 (centres undefined),-,0,-,
Cc1ccc(-c2ccc([C@@H]3[C@@H](CO)N4CCCCN(C(=O)Nc5ccccc5)C[C@@H]34)cc2)cc1,110,-,0,T cruzi growth-2=106;T cruzi growth-3=0;3T3 cytotox=0;3T3 cytotox 2=104
